Values after ≈ are worked out from the molar mass of the structure shown. Active and inactive are the calls of the source. No cut-off for these calls is given here. Where a SMILES comes first, the peptide text is derived from it. [ ]: non-standard residue; d: D form. The star is where a group is joined. Myristoyl = CCCCCCCCCCCCCC(=O)*; Decanoyl = CCCCCCCCCC(=O)*; 3Abz = Nc1cccc(C(=O)O)c1; Orn = NCCC[CH](N)C(=O)O
Columns and labels:
Aspergillus fumigatus [1] = test: Antifungal activity against fluconazole-resistant Aspergillus fumigatus IGMC/LM1/0336 after 24 hrs by M27-A method; format: functional; conditions: IGMC/LM1/0336, 24 h
Summary of the method: (§1)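 Fungi at 2.5×10^3 cfu/mL in RPMI 1640 (L-glutamine, no glucose or NaHCO3, pH 7.0 with 0.165 M MOPS). Mixed 1:1 with serial 2-fold dilutions in water, incubated at 37 °C with shaking, 24 h for A. fumigatus and 48–72 h for C. albicans. Growth read by absorbance at 600 nm. MIC taken as the lowest concentration with no growth.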

Aspergillus niger = test: Antifungal activity against Aspergillus niger ATCC 64028 after 24 hrs by M27-A method; format: functional; conditions: ATCC 64028, 24 h
Summary of the method: (§2)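 Fungi at 2.5×10^3 cfu/mL in RPMI 1640 (L-glutamine, no glucose or NaHCO3, buffered pH 7.0 with 0.165 M MOPS), mixed 1:1 with serial 2-fold aqueous dilutions. Incubated at 37 °C with shaking, 24 h for Aspergillus, 48-72 h for Candida and Cryptococcus; A600 read. MIC taken as lowest concentration with no growth.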

[2] = Membrane permeabilization activity assessed as release of calcein from PE/PG liposomes at 4 ug/ml after 5 mins by spectrofluorimetry; format: ADME
Summary of the method: (§3)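 Calcein-loaded LUVs, PE/PG (bacterial mimic) or PC/PE/PI/ergosterol (fungal mimic), exposed to 1-20 μg/mL for 5 min before fluorescence reading. Triton X-100 in Tris-HCl/NaCl/EDTA buffer sets 100% leakage; % leakage = 100(F−F0)/(Ft−F0). Run in triplicate, two independent experiments, mean ± SD.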

[3] = Membrane permeabilization activity assessed as release of calcein from PC/PE/PI/ergosterol liposomes at 20 ug/ml after 5 mins by spectrofluorimetry; format: ADME; summary of the method: as §3
[4] = Membrane permeabilization activity assessed as release of calcein from PE/PG liposomes at 20 ug/ml after 5 mins by spectrofluorimetry; format: ADME; summary of the method: as §3
[5] = Membrane permeabilization activity assessed as release of calcein from PC/PE/PI/ergosterol liposomes at 4 ug/ml after 5 mins by spectrofluorimetry; format: ADME; summary of the method: as §3
Escherichia coli [6] = test: Antibacterial activity against Escherichia coli MTCC 0723 after 18 hrs by micro dilution broth assay; format: functional; conditions: MTCC 0723, 18 h
Summary of the method: (§4)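 Broth microdilution (modified CLSI): mid-log inoculum at 10^5 CFU/mL in Mueller-Hinton broth; serial 2-fold dilutions of sample in 0.001% acetic acid with 0.2% BSA added. Incubated overnight at 37 °C with agitation; A600 read at 18 h. Drug-free culture and uninoculated broth as controls; triplicate.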

Escherichia coli [7] = test: Antibacterial activity against imipenem-resistant Escherichia coli PGI/ DML02292 clinical isolate after 18 hrs by micro dilution broth assay; format: functional; conditions: PGI/ DML02292, 18 h
Pseudomonas aeruginosa = test: Antibacterial activity against Pseudomonas aeruginosa MTCC 2295 after 18 hrs by micro dilution broth assay; format: functional; conditions: MTCC 2295, 18 h; summary of the method: as §4
Staphylococcus aureus [8] = test: Antibacterial activity against Staphylococcus aureus MTCC 3160 after 18 hrs by micro dilution broth assay; format: functional; conditions: MTCC 3160, 18 h; summary of the method: as §4
Staphylococcus aureus [9] = test: Antibacterial activity against methicillin-resistant Staphylococcus aureus PGI/ DML03149 clinical isolate after 18 hrs by micro dilution broth assay; format: functional; conditions: PGI/ DML03149, 18 h
Bacillus subtilis = test: Antibacterial activity against Bacillus subtilis MTCC 2763 after 18 hrs by micro dilution broth assay; format: functional; conditions: MTCC 2763, 18 h; summary of the method: as §4
[10] = Hemolytic activity in human RBCs; format: ADME, cell-based, Erythrocyte; conditions: red blood cells (RBCs)
Summary of the method: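 Washed fresh human erythrocytes, 4% (v/v) in PBS (35 mM phosphate, 150 mM NaCl, pH 7.2), mixed 1:1 with 2-fold dilutions in PBS. Incubated 1 h at 37 °C without agitation, then centrifuged at 1000 g for 5 min. Supernatant hemoglobin read at 440 nm; % hemolysis = 100(A−A0)/(At−A0).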

[11] = Therapeutic index, ratio of HC50 for human RBCs to MIC for Escherichia coli MTCC 0723; conditions: red blood cells (RBCs), read-out: TI
[12] = Therapeutic index, ratio of HC50 for human RBCs to MIC for Staphylococcus aureus MTCC 3160; conditions: red blood cells (RBCs), read-out: TI
Candida albicans [13] = test: Antifungal activity against Candida albicans ATCC 24433 after 48 to 72 hrs by M27-A method; format: functional; summary of the method: as §2
Candida albicans [14] = test: Antifungal activity against fluconazole-resistant Candida albicans PGI/ DML0109 clinical isolate after 48 to 72 hrs by M27-A method; format: functional; summary of the method: as §1
Cryptococcus neoformans = test: Antifungal activity against Cryptococcus neoformans ATCC 2344 after 48 to 72 hrs by M27-A method; format: functional; summary of the method: as §2
Aspergillus fumigatus [15] = test: Antifungal activity against Aspergillus fumigatus ATCC 42203 after 24 hrs by M27-A method; format: functional; conditions: ATCC 42203, 24 h; summary of the method: as §2
Escherichia coli [16] = test: Bactericidal activity against Escherichia coli MTCC 0723 at 4 to 8 times MIC by time-kill assay; format: functional, organism-based
Summary of the method: (§5)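 Time-kill: mid-log cells (2×10^5 CFU/mL) in MHB, untreated or exposed at 1, 2, 4 and 8×MIC at 37 °C. Aliquots taken at 0, 15, 30, 60, 120 and 240 min, serially 10-fold diluted, plated on Mueller-Hinton agar for 18 h at 37 °C. Log CFU/mL plotted against time versus untreated control; two independent experiments in triplicate.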

Escherichia coli [17] = test: Growth inhibition of Escherichia coli MTCC 0723 at 2 times MIC by time-kill assay; format: functional, organism-based; summary of the method: as §5
Escherichia coli [18] = test: Bactericidal activity against Escherichia coli MTCC 0723 assessed as log reduction in bacterial growth at 4 to 8 times MIC up to 30 mins by time-kill assay relative to control; format: functional; summary of the method: as §5
Staphylococcus aureus [19] = test: Bactericidal activity against Staphylococcus aureus MTCC 3160 assessed as log reduction in bacterial growth at 4 to 8 times MIC up to 30 mins by time-kill assay relative to control; format: functional; summary of the method: as §5
Staphylococcus aureus [20] = test: Bactericidal activity against Staphylococcus aureus MTCC 3160 at 4 to 8 times MIC by time-kill assay; format: functional, organism-based; summary of the method: as §5
Staphylococcus aureus [21] = test: Growth inhibition of Staphylococcus aureus MTCC 3160 at 2 times MIC by time-kill assay; format: functional, organism-based; summary of the method: as §5
Escherichia coli [22] = test: Membrane disruption effect in Escherichia coli MTCC 0723 assessed as surface blebs and aggregation at 4 times MIC by scanning electron microscopy; format: functional, organism-based
Summary of the method: (§6)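 SEM: E. coli and S. aureus at 1×10^6 CFU/mL in 10 mM PBS pH 7.4 with 100 mM NaCl, exposed at 4×MIC at 37 °C. […] After 30 min, cells fixed in 4% glutaraldehyde/0.2 M cacodylate for 3 h at 4 °C, ethanol-dehydrated, HMDS-dried, gold-coated (~20 nm).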

Staphylococcus aureus [23] = test: Membrane disruption effect in Staphylococcus aureus MTCC 3160 assessed as surface blebs and aggregation at 4 times MIC by scanning electron microscopy; format: functional, organism-based; summary of the method: as §6
Escherichia coli [24] = test: Binding affinity to Escherichia coli plasmid DNA at 12 ug/ml after 1 hr by gel retardation assay
Summary of the method: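 Gel retardation: 100 ng plasmid DNA from E. coli PGI/DML02292 mixed with varying peptide amounts in binding buffer (10 mM Tris-HCl pH 8.0, 5% glycerol, 1 mM EDTA, 1 mM DTT, 20 mM KCl, 50 μg/mL BSA). Held 1 h at room temperature, then run on 1% agarose in 0.5× TBE. Polymyxin B as standard.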

Staphylococcus aureus [25] = test: Antibacterial activity against methicillin-resistant Staphylococcus aureus PGI/ DML03149 clinical isolate after 16 days by serial passage resistance development assay; format: functional, organism-based
Summary of the method: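 MRSA clinical isolate serially passaged for 16 days. Each day MICs were set up in microtiter wells over doubling-dilution concentrations, 18 h incubation. Cells from triplicate wells at the concentration still permitting visible growth were diluted to about 2×10^5 CFU/mL to seed the next exposure. MIC was tracked across passages.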

[26] = Proteolytic stability assessed as alpha-chymotrypsin (unknown origin)-mediated degradation after 4 days by analytical RP-HPLC; format: ADME, Homo sapiens; conditions: 96 h
Summary of the method: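 Peptide (1 mg/mL sample solution) and enzyme solution (1 mg per 50 mL) in 0.1 M NH4HCO3 pH 8.2, combined with buffer and incubated at 37 °C. Aliquots taken over time, quenched with 10% formic acid. Remaining peptide quantified by C18 RP-HPLC with a water/acetonitrile gradient (0.05% TFA); enzyme-free control run alongside.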

Plasma = test: Stability in human plasma after 24 hrs by analytical RP-HPLC; format: ADME, cell-free
Summary of the method: (§7)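 Heparinized fresh human plasma (1 mL) plus 50 μL of a […] aqueous stock, incubated at 37 °C. At intervals, 100 μL aliquots precipitated with 200 μL 95% ethanol, held 15 min at 4 °C, spun at 18,000 g for 2 min. Supernatant analysed by C18 RP-HPLC.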

[27] = Stability in human plasma after 4 days by analytical RP-HPLC; format: ADME, cell-free; conditions: read-out: Stability; summary of the method: as §7

Row | SMILES | MIC (Aspergillus fumigatus [1]) [µg/mL] | MIC (Aspergillus niger) [µg/mL] | Activity [2] [%] | Activity [3] [%] | Activity [4] [%] | Activity [5] [%] | MIC (Escherichia coli [6]) [µg/mL] | MIC (Escherichia coli [7]) [µg/mL] | MIC (Pseudomonas aeruginosa) [µg/mL] | MIC (Staphylococcus aureus [8]) [µg/mL] | MIC (Staphylococcus aureus [9]) [µg/mL] | MIC (Bacillus subtilis) [µg/mL] | HC50 [10] [µg/mL] | selectivity ratio [11] | selectivity ratio [12] | MIC (Candida albicans [13]) [µg/mL] | MIC (Candida albicans [14]) [µg/mL] | MIC (Cryptococcus neoformans) [µg/mL] | MIC (Aspergillus fumigatus [15]) [µg/mL] | also measured
1 | CCCCCCCCCC(=O)Nc1cccc(C(=O)NC(CCCN)C(=O)NC(CCCN)C(=O)NC(CCCN)C(=O)NC(CCCN)C(N)=O)c1 (stereo unspecified) ({Decanoyl-3Abz}-[Orn][Orn][Orn][Orn]-NH2; configuration not given here) | 25 (≈ 33.5 µM) | 31.5 (≈ 42.2 µM) | 11 | 45 | 67 | 17 | 17.5 (≈ 23.4 µM) | 25 (≈ 33.5 µM) | 25 (≈ 33.5 µM) | 20 (≈ 26.8 µM) | 35 (≈ 46.9 µM) | 100 (≈ 134 µM) | 1000 | 57.1 | 50 | 50 (≈ 66.9 µM) | 50 (≈ 66.9 µM) | 50 (≈ 66.9 µM) | 25 (≈ 33.5 µM) | 
2 | CCCCCCCCCCCCCC(=O)Nc1cccc(C(=O)NC(CCCN)C(=O)NC(CCCN)C(=O)NC(CCCN)C(=O)NC(CCCN)C(N)=O)c1 (stereo unspecified) ({Myristoyl-3Abz}-[Orn][Orn][Orn][Orn]-NH2; configuration not given here) | 4 (≈ 4.98 µM) | 3 (≈ 3.74 µM) | 58 | 77 | 93 | 29 | 1.25 (≈ 1.56 µM) | 3.1 (≈ 3.86 µM) | 2 (≈ 2.49 µM) | 1.5 (≈ 1.87 µM) | 2 (≈ 2.49 µM) | 10 (≈ 12.5 µM) | 500 | 400 | 333 | 3.1 (≈ 3.86 µM) | 4 (≈ 4.98 µM) | 6.25 (≈ 7.78 µM) | 2.25 (≈ 2.8 µM) | Activity (Escherichia coli [16]): Active; growth inhibition (GI) (Escherichia coli [17]): Active; FC (Escherichia coli [18]): 5; FC (Staphylococcus aureus [19]): 5; Activity (Staphylococcus aureus [20]): Active; growth inhibition (GI) (Staphylococcus aureus [21]): Active; Activity (Escherichia coli [22]): Active; Activity (Staphylococcus aureus [23]): Active; Activity (Escherichia coli [24]): inactive; Activity (Staphylococcus aureus [25]): Active; Stability [26]: Stable; Stability (Plasma): Stable; remaining at 96 h [27]: 76%

Source: ChEMBL document CHEMBL3351820, “Development of novel membrane active lipidated peptidomimetics active against drug resistant clinical isolates” (Bioorg Med Chem, 2014)
